From PubChem
SR-BI uptake up – enhances SR-BI lipid uptake from DiI-HDL | CHO ldlA[mSR-BI] cells, DiI-HDL uptake fluorescence, 3 h; 100 = double the neutral-control signal | activation, % at 12.5 µM | 0.096% of 320,000 active;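 active means mean replicate activation of at least 60% and every replicate at or above 60%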;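 further: 0% = median plate neutral-control signal and 100% = twice that signal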
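Assay system: LDL receptor-deficient CHO ldlA cells overexpressing murine SR-BI / Medium: BSA-supplemented, HEPES-buffered Ham's F12, pH 7.4 / Probe or stimulus: DiI-labelled HDL at 10 µg/mL final / Timing: compound with DiI-HDL co-incubation, 3 h at 37 °C / Technique: bottom-read cell fluorescence after medium removal, ex 550/em 595 nm / Measure: HDL uptake via cellular fluorescence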
SMARCA2 act – increases SMARCA2 function in MMTV reporter cells | MG213 cells, MMTV-luciferase reporter, dexamethasone, overnight | activation, % at 9.1 µM | 1% of 370,000 active; in the data active means activation above about 7.8%;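 further: 0% = vehicle wells and 100% = reference activator wells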
AHR act – human AHR activation. AHR-responsive luciferase reporter cells, luminescence. 2.5% of 320,000 active. P35869. activation, % at 5 µM. AID 2796; in the data active means activation above about 47%;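 further: 0% = vehicle wells and 100% = reference agonist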
SR-BI HDL uptake – blocks mouse SR-BI lipid uptake from DiI-HDL; Q61009; ldlA[mSR-BI] CHO cells, DiI-HDL uptake fluorescence, 3 h; 0.96% of 320,000 active; inhibition, % at 12.5 µM;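 active means mean replicate inhibition of at least 70% and a set share of replicates each scoring 70 or more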;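 further: 0% = median of neutral control wells and 100% = median of positive control wells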
Target sequence (Q61009 whole entry, looked up): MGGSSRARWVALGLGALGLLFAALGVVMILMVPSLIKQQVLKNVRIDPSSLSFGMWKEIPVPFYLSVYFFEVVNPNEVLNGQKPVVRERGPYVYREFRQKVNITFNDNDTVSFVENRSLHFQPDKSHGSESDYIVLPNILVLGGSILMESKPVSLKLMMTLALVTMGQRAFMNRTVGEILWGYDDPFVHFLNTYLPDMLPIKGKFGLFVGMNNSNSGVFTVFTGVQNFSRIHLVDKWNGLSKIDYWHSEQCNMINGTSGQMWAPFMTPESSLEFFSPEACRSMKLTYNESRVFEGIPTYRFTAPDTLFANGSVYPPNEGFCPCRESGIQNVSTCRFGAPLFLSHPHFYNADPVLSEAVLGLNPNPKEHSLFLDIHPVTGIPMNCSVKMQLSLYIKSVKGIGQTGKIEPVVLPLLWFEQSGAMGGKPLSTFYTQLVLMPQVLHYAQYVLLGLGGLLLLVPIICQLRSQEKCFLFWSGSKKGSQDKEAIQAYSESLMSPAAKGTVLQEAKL
Yeast superoxide – yeast age-related superoxide inhibition as caloric restriction mimetic; S. cerevisiae aged cells, superoxide DHE fluorescence; hits give low values; superoxide response (% of plate mean), % at 10 µM; 0.18% of 330,000 active; AID 2690;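 active means superoxide response under a set limit, about three screen SD below normal, cut at about 65% in these data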;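 further: yeast aged for seven days with compound at 30 °C before DHE staining; 100% = average MFI of all compound-treated wells on the plate with controls excluded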
Hep lipid drop – hepatic lipid droplet formation modulation; AML12 mouse hepatocytes, oleate lipid droplets, BODIPY imaging; inhibition, % at 6.5 µM; 0.4% of 240,000 active;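 active means lipid droplet intensity inhibited by at least 50%, with more than 500 cells counted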
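Assay system: AML12 mouse liver cells | Compound: 6.5 µM single-point dosing | Schedule: Overnight exposure | Technique: Fluorescence imaging, 20x objective, two fields per well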
Numbers without * were called inactive; x = no result shown. Rows were chosen to be rich in hits. Some 4.3% of all compounds tested hit in one or more screens of this group.

SMILES	SR-BI uptake up	SMARCA2 act	AHR act	SR-BI HDL uptake	Yeast superoxide	Hep lipid drop
O=C(Nc1cccs1)Nc1ccccc1Br	1	3	57*	-1	81	-12
Cc1ccc(/C(N)=N/OC(=O)c2ccc(F)cc2)cc1	-11	7.8*	4	11	103	-5
CCS(=O)(=O)Nc1ccc2c(c1)C(=O)N(C)[C@@H]1CC[C@H](CC(=O)N[C@@H]3CCN(Cc4ccccc4)C3)O[C@H]1CO2	x	-3	x	x	x	x
COC(=O)C12C=C3CC(C)=C3C(=O)N1Cc1[nH]c3ccccc3c1C2 (configuration not stated)	x	-1	x	x	x	x
COc1ccc(/C=N/N=C/c2ccc(OC)cc2)cc1	10	3	x	-10	100	6
CC(=O)Nc1nc(C)c(-c2csc(Nc3ccc(O)cc3)n2)s1	-59	x	49*	59	74	-11
COc1cc(C(=O)N=c2sc3c(C)ccc(OC)c3n2C)cc(OC)c1OC	-78	-3	32	78*	104	-1
CC1(C)CC(=O)C=C(Nc2ccccc2NC(=O)c2ccc(F)cc2F)C1	x	-1	x	x	x	x
Fc1ccccc1Nc1nc2c(s1)CCc1ccccc1-2	x	x	x	x	x	-9
C=CCc1ccccc1OCCn1ccnc1	-6	3	12	6	97	0
Nc1cc([N+](=O)[O-])ccc1Nc1ccc(O)cc1	-18	1	17	18	63*	-7
O=C(COC(=O)c1ccccc1O)Nc1ccc(N2CCOCC2)cc1	0	-2	-1	0	93	x
C=CC[C@H]1c2ccccc2[C@H]2N3N=Cc4ccccc4[C@H]3[C@H](CCCC)C(=O)N2N1C(=O)c1ccccc1	x	-3	x	x	x	x
CCCCCCN(C(=O)CCCCCN1C(=O)NC(c2ccc(C(C)(C)C)cc2)C(C(=O)OCc2ccccc2)=C1C)C(C(=O)NCCCC)c1ccc(OCC(=O)OC)c(C(=O)OC)c1 (configuration not stated)	x	x	x	x	x	1
CCOc1ccc(N(C)S(=O)(=O)c2ccc3[nH]cc(C(=O)NCC4CCCO4)c(=O)c3c2)cc1 (configuration not stated)	x	3	56*	x	105	2
CCn1c(=O)cc(OCC(=O)NCc2cccs2)c2ccccc21	-15	0	68*	15	112	-22
COC(=O)N/N=C/c1cn(CCOc2ccccc2OC)c2ccccc12	-32	-4	60*	32	105	x
Cc1ccccc1NC(=O)Nc1ccc2c(c1)OCO2	4	1	68*	-4	96	-1
COC(=O)[C@]12C[C@H](CC(=O)N3CCOCC3)C(=O)N(Cc3cccc4ccccc34)C1=C[C@H](COCc1ccccc1)O[C@@H]2C	x	0	x	x	x	x
COC(=O)C(=O)C/C(=N/Nc1ncnc2ccccc12)c1ccc(Cl)cc1	-52	0	58*	52	101	2
Cc1ccc2c(c1)-c1c(cnn1CC(=O)NCCc1ccccc1F)CO2	x	-3	x	x	x	x
CC1(C)CC(=O)C=C(c2ccc(COC(=O)c3ccc(Br)cc3)cc2)C1=O	x	-2	x	x	x	x
O=C(NCCc1ccccc1Cl)[C@@H]1CCCN1C(=O)[C@@H](NC(=O)N1CCOCC1)C1CCCCC1	x	-3	x	x	x	x
COC(=O)[C@H]1C[C@@]2(Oc3ccc(Br)cc3)c3ccccc3N(C(=O)OC(C)(C)C)[C@H]2N1C(=O)OC(C)(C)C	x	-4	x	x	x	x
COc1cccc(NC(=O)CN(C)C(=O)CNC(=O)c2ccc(C)s2)c1	5	-1	x	-5	x	x
SMILES	SR-BI uptake up	SMARCA2 act	AHR act	SR-BI HDL uptake	Yeast superoxide	Hep lipid drop
Cc1ccc(C(=O)CCNc2ccc(Br)cc2)o1	-9	5	-1	9	81	-17
CCOC(=O)c1cc(NC(=O)N(CC)C2CCCCC2)c(C)nc1C	-77	x	2	77*	118	45
O=C(Nc1ccc2[nH]ncc2c1)c1cccc(F)c1	-3	4	28	3	108	-1
COc1ccc(OC)c2sc(NC(=O)c3ccc(Cl)s3)nc12	-87	-1	30	87*	146	x
CCOC(=O)[C@@]12CCC3=C1N(CCC3)C(=O)[C@H](CC(=O)NCc1cccs1)C2	x	-1	x	x	x	x
CN(C)c1ccc(N=Nc2cccc(F)c2)cc1	-8	5	7	8	95	30
CCOc1ccc(OCCn2c(=S)[nH]c3ccccc32)cc1	-22	1	x	22	96	-3
Cc1csc2ncc(C(=O)Nc3ccc4c(c3)OCCO4)c(=O)n12	10	-2	11	-10	105	22
CS(=O)(=O)c1ccc(C(=O)NC2CCCCC2)cc1	44	-2	2	-44	99	-6
N#Cc1cccnc1N1CCN(C(=O)c2cccc3c2C(=O)c2ccc(-c4ccc(Cl)c(C(F)(F)F)c4)cc2S3(=O)=O)CC1	-28	x	1	28	112	x
CCOC(=O)[C@]12CCCCC/C=C\1N(Cc1ccc(OC)cc1)C(=O)[C@H]2CC(=O)NCC1CCCCC1	x	-3	x	x	x	x
COc1ccccc1/C=N/Nc1cc(C)nc(N2CCOCC2)n1	-14	1	51*	14	86	15
C(=N\Nc1nc(-c2ccccc2)cs1)/c1ccco1	-19	6	110*	19	93	7
O=C(Nc1ccc(Cl)cc1C(=O)Nc1ccccn1)c1ccco1	-67	-2	64*	67	108	9
CC(=O)c1cccc(NC(=O)/C=C/c2ccc(S(=O)(=O)N3CCOCC3)cc2)c1	-72	-2	9	72*	95	x
CCC(C)NC(=O)c1cc2c(=O)n(CC)c3ccccc3c2s1 (configuration not stated)	-74	-3	-1	74*	107	-7
CSc1nsc2nc(=O)c(/C=C3\C(C)=Nc4ccc(C)cc43)c(N)n12	-26	-4	12	26	116	-28
O=C1N/C(=C/c2ccc(N3CCOCC3)cc2)C(=O)N1Cc1ccc(F)cc1	-2	0	51*	2	104	x
Cc1ccc2cccc(Oc3ncnc4sc(C)c(C)c34)c2n1	-77	1	10	77*	108	26
COCC(=O)Nc1ccc2c(c1)C(=O)N(C)[C@@H]1CC[C@@H](CC(=O)OC)O[C@H]1CO2	x	-1	x	x	x	x
COCCNC(=O)C1(C)C=CC2(CCCCC2)N1C(=O)c1ccccc1 (configuration not stated)	41	1	6	-41	108	21
COc1cccc(/C=N/NC(=O)c2c(-c3ccccc3)noc2C)c1O	-56	-2	4	56	80	x
CNc1cc(CSc2ccc(Cl)cc2)nc(C)n1	-8	1	68*	8	108	12
O=C(Nc1ccc(Oc2cccnc2)cc1)C1CCCCN1Cc1ccc(CO)o1 (configuration not stated)	-3	2	11	3	103	1
